Activity calls are given as the source filed them. The calls are words filed in the database; no cut-off is given here.

The text below walks through data of ChEMBL document CHEMBL2390828, “Synthesis and biological characterization of spiro[2H-(1,3)-benzoxazine-2,4'-piperidine] based histone deacetylase inhibitors” (Eur J Med Chem, 2013).

Data set [1] can be described thus: Permeability from apical to basolateral side across human Caco2 cells after 2 hrs by LC-MS analysis. It is filed as ADME, cell-based. As to conditions: Caco-2, read-out: permeability. For orientation: Passage across Caco-2 layers is used to estimate intestinal permeability.
The target of data set [2] is T1, Protein deacetylase HDAC6 (Homo sapiens, UniProt Q9UBN7).
T1 sequence (Q9UBN7 whole entry): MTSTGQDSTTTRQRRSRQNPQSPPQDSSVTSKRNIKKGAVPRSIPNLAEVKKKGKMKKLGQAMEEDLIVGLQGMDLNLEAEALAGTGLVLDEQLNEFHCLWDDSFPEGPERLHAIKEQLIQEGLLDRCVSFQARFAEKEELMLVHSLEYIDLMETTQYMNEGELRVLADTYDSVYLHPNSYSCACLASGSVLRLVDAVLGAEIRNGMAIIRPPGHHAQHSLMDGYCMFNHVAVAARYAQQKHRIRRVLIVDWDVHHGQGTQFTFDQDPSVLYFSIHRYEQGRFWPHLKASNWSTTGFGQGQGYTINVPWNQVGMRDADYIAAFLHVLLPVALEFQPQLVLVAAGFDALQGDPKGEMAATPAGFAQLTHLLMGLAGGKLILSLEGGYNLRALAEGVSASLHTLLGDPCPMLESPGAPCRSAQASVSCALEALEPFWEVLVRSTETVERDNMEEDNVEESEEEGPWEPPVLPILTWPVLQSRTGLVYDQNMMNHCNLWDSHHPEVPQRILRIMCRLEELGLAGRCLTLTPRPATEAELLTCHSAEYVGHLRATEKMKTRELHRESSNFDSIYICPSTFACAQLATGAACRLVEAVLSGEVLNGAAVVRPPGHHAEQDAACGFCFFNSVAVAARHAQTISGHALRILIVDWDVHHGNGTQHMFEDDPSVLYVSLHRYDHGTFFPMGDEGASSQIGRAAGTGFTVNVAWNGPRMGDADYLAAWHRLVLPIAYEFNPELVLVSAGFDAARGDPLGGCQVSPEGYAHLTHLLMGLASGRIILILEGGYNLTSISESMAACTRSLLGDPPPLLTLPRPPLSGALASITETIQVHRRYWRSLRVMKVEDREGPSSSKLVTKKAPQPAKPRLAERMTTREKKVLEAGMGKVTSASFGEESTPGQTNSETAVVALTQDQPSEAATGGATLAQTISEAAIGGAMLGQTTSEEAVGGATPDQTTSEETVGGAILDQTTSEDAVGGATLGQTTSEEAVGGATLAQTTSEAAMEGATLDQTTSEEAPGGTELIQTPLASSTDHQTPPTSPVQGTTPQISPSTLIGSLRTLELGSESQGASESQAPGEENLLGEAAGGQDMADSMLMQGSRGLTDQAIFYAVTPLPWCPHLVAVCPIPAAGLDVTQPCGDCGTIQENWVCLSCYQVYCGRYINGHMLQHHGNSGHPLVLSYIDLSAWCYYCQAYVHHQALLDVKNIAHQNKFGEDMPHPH
Briefly: Inhibition of HDAC6 (unknown origin).

The target in data set [3] is Histone deacetylase 2 (Homo sapiens, UniProt Q92769). Briefly: Inhibition of HDAC2 (unknown origin).
Histone deacetylase 2, sequence (Q92769 whole entry): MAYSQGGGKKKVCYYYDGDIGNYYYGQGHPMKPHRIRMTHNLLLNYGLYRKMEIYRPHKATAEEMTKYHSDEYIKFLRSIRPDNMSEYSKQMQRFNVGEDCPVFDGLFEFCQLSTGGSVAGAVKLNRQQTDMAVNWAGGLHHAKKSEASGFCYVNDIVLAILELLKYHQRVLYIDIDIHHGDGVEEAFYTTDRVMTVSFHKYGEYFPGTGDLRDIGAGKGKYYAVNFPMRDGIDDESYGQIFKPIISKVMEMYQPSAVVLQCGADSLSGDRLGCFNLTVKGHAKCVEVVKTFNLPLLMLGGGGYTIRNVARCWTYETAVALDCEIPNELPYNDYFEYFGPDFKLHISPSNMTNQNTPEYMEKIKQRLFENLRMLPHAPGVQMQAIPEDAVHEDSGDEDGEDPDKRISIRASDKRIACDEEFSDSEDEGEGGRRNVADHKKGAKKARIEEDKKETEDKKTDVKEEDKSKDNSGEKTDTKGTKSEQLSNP
Data set [4] concerns the target Histone deacetylase 3 (Homo sapiens, UniProt O15379). Briefly: Inhibition of HDAC3 (unknown origin).
Data set [5] deals with T2, Voltage-gated inwardly rectifying potassium channel KCNH2 (Homo sapiens, UniProt Q12809). As to the kind of experiment: Displacement of [3H]astemizole from human ERG channel transfected in HEK293 cells after 60 mins by liquid scintillation counting analysis. The format is cell-based. A general note: In a radioligand displacement assay an active substance lowers the binding of a labelled ligand.
T2 sequence (Q12809 whole entry): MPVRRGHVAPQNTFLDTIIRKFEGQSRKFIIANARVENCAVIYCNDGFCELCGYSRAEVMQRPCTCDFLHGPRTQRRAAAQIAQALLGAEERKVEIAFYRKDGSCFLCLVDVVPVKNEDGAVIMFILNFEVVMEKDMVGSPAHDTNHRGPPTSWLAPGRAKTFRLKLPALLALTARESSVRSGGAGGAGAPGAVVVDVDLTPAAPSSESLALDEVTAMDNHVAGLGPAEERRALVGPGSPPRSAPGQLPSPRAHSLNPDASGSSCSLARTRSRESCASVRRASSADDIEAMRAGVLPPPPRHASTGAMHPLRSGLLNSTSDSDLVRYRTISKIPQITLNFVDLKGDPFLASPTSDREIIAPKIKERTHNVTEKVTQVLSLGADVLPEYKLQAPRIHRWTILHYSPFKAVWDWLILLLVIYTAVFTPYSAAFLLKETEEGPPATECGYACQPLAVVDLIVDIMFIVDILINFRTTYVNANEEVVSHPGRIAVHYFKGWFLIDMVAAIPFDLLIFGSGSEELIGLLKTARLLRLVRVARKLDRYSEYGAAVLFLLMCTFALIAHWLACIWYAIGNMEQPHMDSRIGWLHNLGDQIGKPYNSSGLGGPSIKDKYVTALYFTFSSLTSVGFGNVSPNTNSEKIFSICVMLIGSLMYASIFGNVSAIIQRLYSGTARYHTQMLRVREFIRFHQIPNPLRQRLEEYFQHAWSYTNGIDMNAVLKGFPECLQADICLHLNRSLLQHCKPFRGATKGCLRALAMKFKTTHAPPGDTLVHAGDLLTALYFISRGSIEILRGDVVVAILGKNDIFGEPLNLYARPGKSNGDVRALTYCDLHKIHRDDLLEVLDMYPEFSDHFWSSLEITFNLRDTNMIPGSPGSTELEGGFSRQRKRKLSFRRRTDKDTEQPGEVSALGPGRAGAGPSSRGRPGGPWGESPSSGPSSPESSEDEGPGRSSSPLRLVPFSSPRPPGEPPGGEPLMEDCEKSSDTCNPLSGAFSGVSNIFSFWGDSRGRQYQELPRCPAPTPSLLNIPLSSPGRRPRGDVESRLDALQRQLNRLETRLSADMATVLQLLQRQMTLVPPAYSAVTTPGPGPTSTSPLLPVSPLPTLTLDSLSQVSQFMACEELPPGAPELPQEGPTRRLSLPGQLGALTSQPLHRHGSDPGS

A short description of data set [6]: Metabolic stability in human liver microsomes after 30 mins by LC-MS/MS analysis. It is filed as ADME, Microsome. The note with it: read-out: Stability. In short, it runs like this:
(§1)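 Compounds were incubated with mouse or human liver microsomal preparation for 30 min at 37 °C. The reaction was stopped with CH3CN. Unmetabolized compound was quantified by LC-MS/MS in MRM mode and reported as percent remaining. Replicates n ≥ 2, mean values given.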

Data set [7] in a line: Metabolic stability in mouse liver microsomes after 30 mins by LC-MS/MS analysis. The format is ADME, Microsome. The note with it: read-out: Stability. Put shortly:
as §1

Data set [8] has as its system Mus musculus. Briefly: Cmax in CD1 mouse at 15 mg/kg, po. The note with it: mouse, in vivo.
Data set [9] is described as follows: Oral bioavailability in CD1 mouse at 15 mg/kg. As to conditions: in vivo.
For data set [10], the system named is Mus musculus. Briefly: Inhibition of HDAC in human HCT116 cells […] in CD1 mouse at 75 to 150 mg/kg, po administered 5 days a week for 2 weeks by immunohistochemistry relative to control. As to conditions: HCT-116. The format is functional, organism-based. Put shortly:
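Tumours came from HCT116 xenograft-bearing CD-1 nude mice dosed orally at 75 or 150 mg/kg once daily, 5 days/week for 2 weeks. Sections were taken at the end of treatment from vehicle and treated mice. Histone acetylation was stained by immunohistochemistry (anti-acetyl H4 clone T25, 1:13,000) and scored by positive cells and signal intensity.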

Data set [11] deals with HCT-116. Briefly: Antitumor activity against human HCT116 cells […] in CD1 mouse at 150 mg/kg, po administered 5 days a week for 2 weeks relative to control. The format is functional. In short, it runs like this: (§2)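 Female CD-1 nude mice received 5 × 10⁶ HCT116 cells subcutaneously in the flank. Once tumours reached 100 mm³, dosing was 75 or 150 mg/kg orally, once daily, 5 days/week for 2 weeks. Tumour volume and body weight were followed. Tumour/control (T/C) ratio was calculated against vehicle controls.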

The subject of data set [12] is HCT-116. As to the kind of experiment: Antitumor activity against human HCT116 cells […] in CD1 mouse at 75 mg/kg, po administered 5 days a week for 2 weeks relative to control. It is filed as functional. In short, it runs like this: as §2
In data set [13] the test system is HCT-116. As to the kind of experiment: Antitumor activity against human HCT116 cells […] in po dosed CD1 mouse administered 5 days a week for 2 weeks relative to control. It is filed as functional, organism-based. In short, it runs like this: as §2
Data set [14] relates to Mus musculus. Briefly: Toxicity in CD1 mouse xenografted with human HCT116 cells assessed as body weight change at 75 to 150 mg/kg, po qd administered 5 days a week for 2 weeks. As to conditions: in vivo. Further details: dose 75-150 mg/kg, route oral. It is filed as organism-based, HCT-116. In short, it runs like this:
as §2
In general terms: In xenograft studies the graft and the host belong to different species.

Data set [15] concerns HCT-116. As to the kind of experiment: Cell cycle arrest in human HCT116 cells assessed as accumulation at G2/M phase at higher dose after 24 hrs by propidium iodide staining-based FACS analysis. It is filed as functional. Put shortly:
(§3)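 HCT116 colon carcinoma cells were exposed to several concentrations for 24 h. Cell-cycle profiles were read by flow cytometry, with G0/G1, G2/M and sub-G1 fractions scored.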

Data set [16] deals with HCT-116. As to the kind of experiment: Induction of apoptosis in human HCT116 cells assessed as increase in sub-G1 population after 24 hrs by propidium iodide staining-based FACS analysis. The format is functional, cell-based. In short, it runs like this: as §3
The test system of data set [17] is HCT-116. Briefly: Cell cycle arrest in human HCT116 cells assessed as accumulation at G0/G1 phase at lower dose after 24 hrs by propidium iodide staining-based FACS analysis. It is filed as functional. Put shortly: as §3
Data set [18] addresses Histone deacetylase (Homo sapiens) (UniProt Q13547+O15379+Q9UBN7+Q92769+Q9UQL6+Q8WUI4+Q9BY41+Q96DB2+P56524+Q9UKV0+Q969S8). Briefly: Inhibition of HDAC in human K562 cells assessed as increase in histone acetylation level after 2 to 8 hrs by flow cytometry. It is filed as cell-based. Put shortly:
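K562 cells were treated at 0.1, 0.5, 1 and 3 µM. Histone acetylation was measured by flow cytometry and reported as the ratio of acetylation level in treated over control cells.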

Data set [19] in a line: AUC (0 to infinity) in CD1 mouse at 15 mg/kg, po. It is filed as ADME, organism-based. Further details: time infinity, dose 15 mg/kg, route oral. The note with it: plasma. In short, it runs like this: (§4)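 CD-1 mice got single doses of 5 mg/kg iv or 15 mg/kg orally. The iv vehicle was water with 3% DMSO and 9.7% encapsin. The oral vehicle was water with 5% DMSO and 9.5% encapsin. Plasma PK parameters were calculated, including AUC0–∞, clearance, half-life, Vss, cmax and oral bioavailability.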

Data set [20] can be described thus: Volume of distribution at steady state in CD1 mouse at 5 mg/kg, iv and 15 mg/kg, po. It is filed as ADME, organism-based. The note with it: in vivo, read-out: Vdss. In short, it runs like this:
as §4

Data set [21] is described as follows: Tmax in CD1 mouse at 5 mg/kg, iv and 15 mg/kg, po. It is filed as ADME, organism-based. As to conditions: in vivo. In short, it runs like this:
as §4

A short description of data set [22]: Clearance in CD1 mouse at 5 mg/kg, iv and 15 mg/kg, po. The format is ADME, organism-based. The note with it: in vivo. In short, it runs like this: as §4
Data set [23] in a line: Terminal half life in CD1 mouse at 5 mg/kg, iv and 15 mg/kg, po. The note with it: in vivo, read-out: beta t1/2 (converted). It is filed as ADME, organism-based. Put shortly:
as §4

The nature of data set [24]: AUC (0 to infinity) in CD1 mouse at 5 mg/kg, iv. Set-up: time infinity, dose 5 mg/kg, route intravenous. It is filed as ADME, organism-based. As to conditions: plasma. In short, it runs like this:
as §4

The nature of data set [25]: Cmax in CD1 mouse at 5 mg/kg, iv. Further details: dose 5 mg/kg, route intravenous. It is filed as ADME, organism-based. The note with it: in vivo. In short, it runs like this: as §4
Data set [26] deals with T2, Voltage-gated inwardly rectifying potassium channel KCNH2. As to the kind of experiment: Inhibition of human ERG channel.
The nature of data set [27]: Solubility of the compound at pH 7.4. As to conditions: buffer. The format is physicochemical.
Data set [28] deals with A549. Briefly: Cytotoxicity against human A549 cells. The format is functional, cell-based.
Data set [29] deals with HCT-116. Briefly: Cytotoxicity against human HCT116 cells. It is filed as functional, cell-based.
Data set [30] relates to K562. Briefly: Cytotoxicity against human K562 cells. It is filed as functional, cell-based.
The target of data set [31] is Histone deacetylase. As to the kind of experiment: Inhibition of HDAC in human Hela cell nuclear extract after 15 mins. The format is protein assay.
A short description of data set [32]: Cmax in CD1 mouse at 15 mg/kg, po. The note with it: CD1, mouse, in vivo.

Histone deacetylase 3, sequence (O15379 whole entry): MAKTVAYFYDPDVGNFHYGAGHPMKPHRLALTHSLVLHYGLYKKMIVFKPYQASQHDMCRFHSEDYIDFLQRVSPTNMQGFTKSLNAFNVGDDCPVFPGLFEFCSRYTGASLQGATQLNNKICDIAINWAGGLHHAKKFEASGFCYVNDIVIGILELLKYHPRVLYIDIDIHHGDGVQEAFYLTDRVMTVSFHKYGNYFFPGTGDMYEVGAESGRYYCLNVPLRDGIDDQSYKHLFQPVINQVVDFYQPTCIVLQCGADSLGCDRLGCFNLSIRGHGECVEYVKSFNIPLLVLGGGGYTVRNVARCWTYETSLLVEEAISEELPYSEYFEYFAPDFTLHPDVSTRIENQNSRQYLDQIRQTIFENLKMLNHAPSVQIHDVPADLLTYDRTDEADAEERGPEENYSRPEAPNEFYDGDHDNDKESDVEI

For `O=C(/C=C/c1ccc2c(c1)C(=O)CC1(CCN(Cc3ccccc3)CC1)O2)NO`, in data set [1], the Papp A→B at 2 h is 5.6 ×10⁻⁶ cm/s. Also, the IC50 – broadly, the point on the concentration scale where inhibition reaches its midpoint – in data set [2] stood at 103 nM; in data set [3], 270 nM; in data set [4], 65 nM; in data set [5], 3.81 µM. The remaining at 0.5 h in data set [6] was determined as 55%; in data set [7], 32%. The concentration in data set [8] peaked (Cmax) at 823 nM. Besides, the bioavailability (commonly dose-corrected exposure relative to a reference, in per cent) in data set [9] was 31.5%.

On to `O=C(/C=C/c1ccc2c(c1)C(=O)NC1(CCN(Cc3ccccc3)CC1)O2)NO`, for which, in data set [10], the inhibition result was “Active”. Moreover, in data set [1], the Papp A→B at 2 h stood at 0.4 ×10⁻⁶ cm/s. The T/C is given as 0.33 in data set [11] and 0.59 in data set [12]. Besides, the Activity result in [13] is “Dose-dependent effect”; in data set [14], “Non-toxic”; in data set [16], “Dose-dependent effect”. The outcome in data set [15] and in data set [17] was Active. In addition, the IC50 in [2] worked out at 110 nM; in data set [3] it was 192 nM; in data set [4], 87 nM; in data set [28] it was 1410 nM; in data set [29], 515 nM; in data set [30] it was 582 nM. The compound further showed an IC50 in data set [31] of 0.083 µM. For the same compound, the inhibition entry in data set [18] is “Dose-dependent effect”. In addition, the results for the AUC(0-inf) in data set [19] and in [24] were 1960 ng·h/mL and 1530 ng·h/mL, respectively. Further, the Vd in [20] stood at 8.5 L/kg. In addition, the Tmax (commonly the time at which the peak concentration occurs) in data set [21] is 15 min. For the same compound, in data set [22], the clearance is 54.5 mL/min/kg. In data set [23], the half-life was 804 min. The values for the Cmax in data set [25] and in data set [32] were 13.5 µM and 2710 nM, respectively. Besides, the “inhibition (INH)” value in data set [26] is listed as 54%. Besides, in data set [27], the solubility (commonly how much of the substance goes into solution per volume) was greater than 200 µM. The remaining at 0.5 h in data set [6] is 77%; in data set [7], 75%. Besides, the bioavailability in [9] turned out to be 42.8%.
